According to ChEMBL document CHEMBL1649151, “Urinary bactericidal activity of Doripenem versus that of levofloxacin in patients with complicated urinary tract infections or pyelonephritis” (Antimicrob Agents Chemother, 2009):
Converted amounts (≈) assume the structure as drawn.

Assays:
[1] = tested on: Staphylococcus aureus; assay: Antimicrobial activity against Staphylococcus aureus 1134684 isolated from patient with pyelonephritis assessed as >3-log reduction in urinary bacterial titer after 24 hrs; assay type: functional, Urine
Procedure, shortened: (§1)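 Patient urine was collected on day 3 of i.v. therapy (steady state) over 4-h intervals after infusion start, stored at –80°C, and sterile filtered. It was twofold serially diluted (1:0 to 1:131,072) in the patient's own pre-dose drug-free urine, inoculated to 1.0 x 10^6–9.5 x 10^6 CFU/ml, and incubated for 18 h at 37°C. Subcultures were grown on blood agar for 24 h. The UBT is the reciprocal of the highest dilution giving >99.9% kill.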

[2] = tested on: Enterococcus faecalis; assay: Antimicrobial activity against Enterococcus faecalis 1780065 B-B isolated from patient with pyelonephritis assessed as >3-log reduction in urinary bacterial titer after 4 hrs; assay type: functional, Urine
Procedure, shortened: (§2)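 Urine was collected before dosing and on day 3 of i.v. therapy (steady state), in 4-h intervals from infusion start (0–4 to 20–24 h), stored at −80°C and sterile filtered. It was serially diluted twofold (1:0 to 1:131,072) in the patient's drug-free pre-dose urine. Microdilution used an inoculum of 1.0 x 10^6–9.5 x 10^6 CFU/ml, incubated 18 h at 37°C, then subcultured 24 h on blood agar. The endpoint was >99.9% kill, reported as reciprocal titer.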

[3] = tested on: Proteus mirabilis; assay: Antimicrobial activity against Proteus mirabilis 1134841 isolated from patient with pyelonephritis assessed as >3-log reduction in urinary bacterial titer after 8 hrs; assay type: functional, Urine; procedure, shortened: as §1
[4] = tested on: Pseudomonas aeruginosa; assay: Antimicrobial activity against Pseudomonas aeruginosa ATCC 27853 isolated from patient with pyelonephritis by Etest; assay type: functional
[5] = tested on: Escherichia coli; assay: Antimicrobial activity against Escherichia coli 1949821 B-M isolated from patient with pyelonephritis assessed as >3-log reduction in urinary bacterial titer after 20 hrs; assay type: functional, Urine
Procedure, shortened: (§3)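 Urine was collected on day 3 of i.v. therapy (steady state) over 4-h intervals from infusion start (0–4 to 20–24 h), stored at –80°C and sterile filtered. It was serially diluted twofold (1:0 up to 1:131,072) in the patient's own pre-dose drug-free urine. Microdilution used a final inoculum of 1.0 x 10^6 to 9.5 x 10^6 CFU/ml, incubated 18 h at 37°C in air. 10 µl was subcultured onto 5% blood Columbia agar for 24 h at 37°C. The bactericidal endpoint was >99.9% (>3-log) kill, reported as a reciprocal titer.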

[6] = tested on: Staphylococcus haemolyticus; assay: Antimicrobial activity against Staphylococcus haemolyticus 1949819 B-M isolated from patient with pyelonephritis assessed as >3-log reduction in urinary bacterial titer after 16 hrs; assay type: functional, Urine
[7] = tested on: Escherichia coli; assay: Antimicrobial activity against Escherichia coli 1949820 B-N isolated from patient with pyelonephritis assessed as >3-log reduction in urinary bacterial titer after 20 hrs; assay type: functional, Urine; procedure, shortened: as §3
[8] = Drug excretion in pyelonephritis patient urine at 500 mg/kg, iv administered every 8 hrs; assay type: ADME, organism-based; set-up: dose 500 mg/kg, route intravenous; details: human, read-out: Activity
[9] = tested on: Escherichia coli; assay: Antimicrobial activity against Escherichia coli 1135121 isolated from patient with pyelonephritis assessed as >3-log reduction in urinary bacterial titer after 4 hrs; assay type: functional, Urine; procedure, shortened: as §2
[10] = tested on: Enterococcus faecalis; assay: Antimicrobial activity against Enterococcus faecalis 1780065 B-B isolated from patient with pyelonephritis assessed as >3-log reduction in urinary bacterial titer after 8 hrs; assay type: functional, Urine; procedure, shortened: as §2
[11] = tested on: Enterococcus faecalis; assay: Antimicrobial activity against Enterococcus faecalis 1780065 B-B isolated from patient with pyelonephritis assessed as >3-log reduction in urinary bacterial titer after 20 hrs; assay type: functional, Urine; procedure, shortened: as §2
[12] = tested on: Staphylococcus aureus; assay: Antimicrobial activity against Staphylococcus aureus 1134684 isolated from patient with pyelonephritis assessed as >3-log reduction in urinary bacterial titer after 8 hrs; assay type: functional, Urine; procedure, shortened: as §1
[13] = tested on: Pseudomonas aeruginosa; assay: Antimicrobial activity against Pseudomonas aeruginosa 1134642 isolated from patient with pyelonephritis assessed as >3-log reduction in urinary bacterial titer after 8 hrs; assay type: functional, Urine; procedure, shortened: as §1
[14] = tested on: Pseudomonas aeruginosa; assay: Antimicrobial activity against Pseudomonas aeruginosa 1134642 isolated from patient with pyelonephritis assessed as >3-log reduction in urinary bacterial titer after 12 hrs; assay type: functional, Urine; procedure, shortened: as §1
[15] = tested on: Staphylococcus haemolyticus; assay: Antimicrobial activity against Staphylococcus haemolyticus 1949819 B-M isolated from patient with pyelonephritis assessed as >3-log reduction in urinary bacterial titer after 8 hrs; assay type: functional, Urine
[16] = tested on: Enterococcus faecalis; assay: Antimicrobial activity against Enterococcus faecalis 1780065 B-B isolated from patient with pyelonephritis by Etest; assay type: functional
[17] = tested on: Pseudomonas aeruginosa; assay: Antimicrobial activity against Pseudomonas aeruginosa […] assessed as >3-log reduction in urinary bacterial titer after 4 hrs; assay type: functional, Urine; procedure, shortened: as §1
[18] = tested on: Escherichia coli; assay: Antimicrobial activity against Escherichia coli 1889645 B-I isolated from patient with pyelonephritis by Etest; assay type: functional
[19] = tested on: Pseudomonas aeruginosa; assay: Antimicrobial activity against Pseudomonas aeruginosa 1134642 isolated from patient with pyelonephritis assessed as >3-log reduction in urinary bacterial titer after 24 hrs; assay type: functional, Urine; procedure, shortened: as §1
[20] = tested on: Pseudomonas aeruginosa; assay: Antimicrobial activity against Pseudomonas aeruginosa 1134642 isolated from patient with pyelonephritis by Etest; assay type: functional
[21] = tested on: Pseudomonas aeruginosa; assay: Antimicrobial activity against Pseudomonas aeruginosa […] assessed as >3-log reduction in urinary bacterial titer after 12 hrs; assay type: functional, Urine; procedure, shortened: as §1
[22] = tested on: Escherichia coli; assay: Antimicrobial activity against Escherichia coli 1889646 B-F isolated from patient with pyelonephritis by Etest; assay type: functional
[23] = tested on: Proteus mirabilis; assay: Antimicrobial activity against Proteus mirabilis 1134841 isolated from patient with pyelonephritis assessed as >3-log reduction in urinary bacterial titer after 24 hrs; assay type: functional, Urine; procedure, shortened: as §1
[24] = tested on: Escherichia coli; assay: Antimicrobial activity against Escherichia coli 1780063 B-A isolated from patient with pyelonephritis assessed as >3-log reduction in urinary bacterial titer after 12 hrs; assay type: functional, Urine; procedure, shortened: as §2
[25] = tested on: Escherichia coli; assay: Antimicrobial activity against Escherichia coli 1949821 B-M isolated from patient with pyelonephritis assessed as >3-log reduction in urinary bacterial titer after 4 hrs; assay type: functional, Urine; procedure, shortened: as §3
[26] = tested on: Escherichia coli; assay: Antimicrobial activity against Escherichia coli 2297257 B-W isolated from patient with pyelonephritis assessed as >3-log reduction in urinary bacterial titer after 20 hrs; assay type: functional, Urine
[27] = tested on: Escherichia coli; assay: Antimicrobial activity against Escherichia coli 1949820 B-N isolated from patient with pyelonephritis assessed as >3-log reduction in urinary bacterial titer after 16 hrs; assay type: functional, Urine; procedure, shortened: as §3
[28] = tested on: Staphylococcus aureus; assay: Antimicrobial activity against Staphylococcus aureus 1134684 isolated from patient with pyelonephritis assessed as >3-log reduction in urinary bacterial titer after 16 hrs; assay type: functional, Urine; procedure, shortened: as §1
[29] = tested on: Escherichia coli; assay: Antimicrobial activity against Escherichia coli 1949826 B-L isolated from patient with pyelonephritis assessed as >3-log reduction in urinary bacterial titer after 20 hrs; assay type: functional, Urine; procedure, shortened: as §1
[30] = tested on: Escherichia coli; assay: Antimicrobial activity against Escherichia coli 1135121 isolated from patient with pyelonephritis assessed as >3-log reduction in urinary bacterial titer after 16 hrs; assay type: functional, Urine; procedure, shortened: as §2
[31] = tested on: Escherichia coli; assay: Antimicrobial activity against Escherichia coli 1949821 B-M isolated from patient with pyelonephritis assessed as >3-log reduction in urinary bacterial titer after 24 hrs; assay type: functional, Urine; procedure, shortened: as §3
[32] = tested on: Enterococcus faecalis; assay: Antimicrobial activity against Enterococcus faecalis 2297262-10 B-V isolated from patient with pyelonephritis by Etest; assay type: functional
[33] = tested on: Enterococcus faecalis; assay: Antimicrobial activity against Enterococcus faecalis 2297262-10 B-V isolated from patient with pyelonephritis assessed as >3-log reduction in urinary bacterial titer after 20 hrs; assay type: functional, Urine; procedure, shortened: as §2
[34] = tested on: Serratia marcescens; assay: Antimicrobial activity against Serratia marcescens 2297260 B-U isolated from patient with pyelonephritis assessed as >3-log reduction in urinary bacterial titer after 12 hrs; assay type: functional, Urine
[35] = tested on: Escherichia coli; assay: Antimicrobial activity against Escherichia coli 1889647 B-H isolated from patient with pyelonephritis assessed as >3-log reduction in urinary bacterial titer after 16 hrs; assay type: functional, Urine; procedure, shortened: as §3

## C[C@@H](O)[C@H]1C(=O)N2C(C(=O)O)=C(S[C@@H]3CN[C@H](CNS(N)(=O)=O)C3)[C@H](C)[C@H]12 [DORIPENEM]
[1]
  urinary bactericidal titer: 1.5 reciprocal titer
[2]
  urinary bactericidal titer: 128 reciprocal titer
[3]
  urinary bactericidal titer: 1024 reciprocal titer
[4]
  MIC: 0.12 µg/mL (≈ 0.285 µM)
[5]
  urinary bactericidal titer: 32800 titer
[6]
  urinary bactericidal titer: 128 reciprocal titer
[7]
  urinary bactericidal titer: 32800
[8]
  dose excreted at 8 h: 80%
[9]
  urinary bactericidal titer: 49200 reciprocal titer
[10]
  Time: 32 h
[11]
  urinary bactericidal titer: 256 reciprocal titer
[12]
  urinary bactericidal titer: 4 reciprocal titer
[13]
  urinary bactericidal titer: 1024 reciprocal titer
[14]
  urinary bactericidal titer: 6140 reciprocal titer
[15]
  urinary bactericidal titer: 128 reciprocal titer
[16]
  MIC: 4 µg/mL (≈ 9.51 µM)
[17]
  urinary bactericidal titer: 2048 reciprocal titer
[18]
  MIC: 0.03 µg/mL (≈ 0.0713 µM)
[19]
  urinary bactericidal titer: 1280 reciprocal titer
[20]
  MIC: 2 µg/mL (≈ 4.76 µM)
[21]
  urinary bactericidal titer: 3070 reciprocal titer
[22]
  MIC: 0.03 µg/mL (≈ 0.0713 µM)
[23]
  urinary bactericidal titer: 512 reciprocal titer
[24]
  urinary bactericidal titer: 4096 reciprocal titer
[25]
  urinary bactericidal titer: 32800
[26]
  urinary bactericidal titer: 32800 titer
[27]
  Time: 8192 h
[28]
  urinary bactericidal titer: 4 reciprocal titer
[29]
  urinary bactericidal titer: 65500 reciprocal titer
[30]
  urinary bactericidal titer: 8192 reciprocal titer
[31]
  Time: 5120 h

## C[C@H]1COc2c(N3CCN(C)CC3)c(F)cc3c(=O)c(C(=O)O)cn1c23.C[C@H]1COc2c(N3CCN(C)CC3)c(F)cc3c(=O)c(C(=O)O)cn1c23.O [LEVOFLOXACIN]
[1]
  urinary bactericidal titer: 2 reciprocal titer
[2]
  urinary bactericidal titer: 32 reciprocal titer
[3]
  urinary bactericidal titer: 0 reciprocal titer
[32]
  MIC: > 32 µg/mL
[4]
  MIC: 0.25 µg/mL
[5]
  urinary bactericidal titer: 48 titer
[7]
  Time: 1 h
[8]
  dose excreted at 8 h: 80%
[9]
  urinary bactericidal titer: 8 reciprocal titer
[10]
  Time: 16 h
[11]
  urinary bactericidal titer: 8 reciprocal titer
[12]
  urinary bactericidal titer: 4 reciprocal titer
[13]
  urinary bactericidal titer: 2 reciprocal titer
[14]
  urinary bactericidal titer: 1 reciprocal titer
[16]
  MIC: 1 µg/mL
[17]
  urinary bactericidal titer: 16 reciprocal titer
[19]
  urinary bactericidal titer: 0 reciprocal titer
[20]
  MIC: 16 µg/mL
[21]
  urinary bactericidal titer: 8 reciprocal titer
[22]
  MIC: > 8 µg/mL
[33]
  Time: 0 h
[23]
  urinary bactericidal titer: 0 reciprocal titer
[34]
  urinary bactericidal titer: 128 reciprocal titer
[25]
  Time: 192 h
[35]
  urinary bactericidal titer: 1024 reciprocal titer
[27]
  Time: 0.5 h
[28]
  urinary bactericidal titer: 4 reciprocal titer
[30]
  urinary bactericidal titer: 2.5 reciprocal titer
[31]
  Time: 40 h
